# Assay results: ChEMBL document CHEMBL2169768, “Synthesis and preliminary biological profile of new NO-donor tolbutamide analogues” (Bioorg Med Chem Lett, 2012)
# Activity calls are given as the source filed them. The calls are words filed in the database; no cut-off is given here.
# System: not listed separately
# Assay: Induction of glucose-stimulated insulin release from rat INS-1E cells at 200 uM after 1 hr by coated charcoal immunoassay in presence of 5.6 mM glucose
# Type: functional
# Conditions: not given
# Summary of the method: (§1)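 INS-1E cells at passages 54–65 were kept in RPMI 1640 with 10% heat-inactivated FCS, pyruvate, 2-mercaptoethanol, glutamine and HEPES, and were seeded at 4 x 10^4 cells/cm2. After 48 h they were preincubated 1 h at 37 °C in KRBH with 0.5% BSA and 1 or 2 mM glucose. They were then exposed 1 h at 37 °C to glucose ± compound (100 or 200 µM). Secreted insulin was measured by RIA against a rat insulin standard. Data are mean ± SEM.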
row,Structure (SMILES),Activity [%]
1,CCCCNC(=O)NS(=O)(=O)c1ccc(OCCCO[N+](=O)[O-])cc1,4.62
2,CCCCNC(=O)NS(=O)(=O)c1ccc(OCC(CO[N+](=O)[O-])O[N+](=O)[O-])cc1 (stereo not drawn),4.85
3,CCCCNC(=O)NS(=O)(=O)c1ccc(C)cc1 [TOLBUTAMIDE],4.98
4,CCCCNC(=O)NS(=O)(=O)c1ccc(OCc2no[n+]([O-])c2C(N)=O)cc1,4.19

# System: not listed separately
# Assay: (§2) Induction of glucose-stimulated insulin release from rat INS-1E cells at 200 uM after 1 hr by coated charcoal immunoassay in presence of 2 mM glucose
# Type: functional
# Conditions: not given
# Summary of the method: as §1
row,Structure (SMILES),Activity [%]
1,CCCCNC(=O)NS(=O)(=O)c1ccc(OCCCO[N+](=O)[O-])cc1,2.18
2,CCCCNC(=O)NS(=O)(=O)c1ccc(OCC(CO[N+](=O)[O-])O[N+](=O)[O-])cc1 (stereo not drawn),2.6
3,CCCCNC(=O)NS(=O)(=O)c1ccc(C)cc1 [TOLBUTAMIDE],2.76
4,CCCCNC(=O)NS(=O)(=O)c1ccc(OCc2no[n+]([O-])c2C(N)=O)cc1,2.12

# System: INS-1E
# Assay: as §2
# Type: functional
# Conditions: not given
# Summary of the method: as §1
row,Structure (SMILES),Activity
1,[O-][n+]1onc(COc2ccccc2)c1-c1ccccc1,inactive
2,O=S(=O)(c1ccccc1)c1c(Oc2ccccc2)no[n+]1[O-],inactive
3,N#Cc1c(COc2ccccc2)no[n+]1[O-],inactive
4,O=[N+]([O-])OCCCOc1ccccc1,inactive
5,NC(=O)c1c(COc2ccccc2)no[n+]1[O-],inactive
6,O=[N+]([O-])OCC(COc1ccccc1)O[N+](=O)[O-] (stereo not drawn),inactive

# System: not listed separately
# Assay: Induction of glucose-stimulated insulin release from rat INS-1E cells at 200 uM after 1 hr by coated charcoal immunoassay in presence of 11 mM glucose
# Type: functional
# Conditions: not given
# Summary of the method: as §1
row,Structure (SMILES),Activity [%]
1,CCCCNC(=O)NS(=O)(=O)c1ccc(OCCCO[N+](=O)[O-])cc1,5.79
2,CCCCNC(=O)NS(=O)(=O)c1ccc(C)cc1 [TOLBUTAMIDE],5.45
3,CCCCNC(=O)NS(=O)(=O)c1ccc(OCc2no[n+]([O-])c2C(N)=O)cc1,4.92

# System: not listed separately
# Assay: Induction of glucose-stimulated insulin release from rat INS-1E cells at 100 uM after 1 hr by coated charcoal immunoassay in presence of 2 mM glucose relative to control
# Type: functional
# Conditions: not given
# Summary of the method: as §1
row,Structure (SMILES),Activity [%]
1,CCCCNC(=O)NS(=O)(=O)c1ccc(OCCCO[N+](=O)[O-])cc1,1.86
2,CCCCNC(=O)NS(=O)(=O)c1ccc(Oc2no[n+]([O-])c2S(=O)(=O)c2ccccc2)cc1,3.06
3,CCCCNC(=O)NS(=O)(=O)c1ccc(C)cc1 [TOLBUTAMIDE],2.22
4,CCCCNC(=O)NS(=O)(=O)c1ccc(OCc2no[n+]([O-])c2C(N)=O)cc1,1.46
5,CCCCNC(=O)NS(=O)(=O)c1ccc(OCc2no[n+]([O-])c2-c2ccccc2)cc1,1.83

# System: Aorta
# Assay: Vasodilatory activity in Wistar rat thoracic aorta assessed as relaxation of L-phenylephrine-induced contraction after 120 mins in presence of 1 uM sGC inhibitor ODQ
# Type: functional, tissue-based
# Conditions: not given
row,Structure (SMILES),Activity
1,CCCCNC(=O)NS(=O)(=O)c1ccc(C)cc1 [TOLBUTAMIDE],inactive

# Same assay, conditions: 2 h
row,Structure (SMILES),EC50 [nM]
1,CCCCNC(=O)NS(=O)(=O)c1ccc(OCCCO[N+](=O)[O-])cc1,> 100000
2,CCCCNC(=O)NS(=O)(=O)c1ccc(Oc2no[n+]([O-])c2S(=O)(=O)c2ccccc2)cc1,220
3,CCCCNC(=O)NS(=O)(=O)c1ccc(OCc2no[n+]([O-])c2C#N)cc1,900
4,CCCCNC(=O)NS(=O)(=O)c1ccc(OCC(CO[N+](=O)[O-])O[N+](=O)[O-])cc1 (stereo not drawn),61000
5,CCCCNC(=O)NS(=O)(=O)c1ccc(OCc2no[n+]([O-])c2C(N)=O)cc1,57000
6,CCCCNC(=O)NS(=O)(=O)c1ccc(OCc2no[n+]([O-])c2-c2ccccc2)cc1,> 100000

# System: not listed separately
# Assay: Induction of NO release in phosphate buffered saline of pH 7.4 after 1 hr by Griess assay in presence of 5 mM L-cysteine
# Type: physicochemical
# Conditions: buffer, pH 7.4, 1 h
row,Structure (SMILES),Activity [%]
1,CCCCNC(=O)NS(=O)(=O)c1ccc(OCCCO[N+](=O)[O-])cc1,< 1
2,CCCCNC(=O)NS(=O)(=O)c1ccc(OCC(CO[N+](=O)[O-])O[N+](=O)[O-])cc1 (stereo not drawn),4.3
3,CCCCNC(=O)NS(=O)(=O)c1ccc(OCc2no[n+]([O-])c2C(N)=O)cc1,9.1
4,CCCCNC(=O)NS(=O)(=O)c1ccc(OCc2no[n+]([O-])c2-c2ccccc2)cc1,< 1

# System: not listed separately
# Assay: Antiaggregatory activity in human platelet-rich plasma assessed as inhibition of collagen-induced aggregation pretreated 10 mins before addition of stimulus measured after 10 mins in presence of 50 uM ODQ
# Type: functional
# Conditions: not given
row,Structure (SMILES),IC50 [nM]
1,CCCCNC(=O)NS(=O)(=O)c1ccc(Oc2no[n+]([O-])c2S(=O)(=O)c2ccccc2)cc1,34000
2,CCCCNC(=O)NS(=O)(=O)c1ccc(OCc2no[n+]([O-])c2C#N)cc1,209000

# System: liver (rat)
# Assay: Induction of nitric oxide release from Wistar rat liver homogenate at 200 uM after 45 mins by Griess method
# Conditions: not given
row,Structure (SMILES),Activity
1,CCCCNC(=O)NS(=O)(=O)c1ccc(OCCCO[N+](=O)[O-])cc1,Active
2,CCCCNC(=O)NS(=O)(=O)c1ccc(OCC(CO[N+](=O)[O-])O[N+](=O)[O-])cc1 (stereo not drawn),Active

# System: Aorta
# Assay: Vasodilatory activity in Wistar rat thoracic aorta assessed as relaxation of L-phenylephrine-induced contraction after 120 mins
# Type: functional, tissue-based
# Conditions: not given
row,Structure (SMILES),Activity
1,CCCCNC(=O)NS(=O)(=O)c1ccc(OCCCO[N+](=O)[O-])cc1,Dose-dependent effect
2,CCCCNC(=O)NS(=O)(=O)c1ccc(Oc2no[n+]([O-])c2S(=O)(=O)c2ccccc2)cc1,Dose-dependent effect
3,CCCCNC(=O)NS(=O)(=O)c1ccc(OCc2no[n+]([O-])c2C#N)cc1,Dose-dependent effect
4,CCCCNC(=O)NS(=O)(=O)c1ccc(OCC(CO[N+](=O)[O-])O[N+](=O)[O-])cc1 (stereo not drawn),Dose-dependent effect
5,CCCCNC(=O)NS(=O)(=O)c1ccc(C)cc1 [TOLBUTAMIDE],Dose-dependent effect
6,CCCCNC(=O)NS(=O)(=O)c1ccc(OCc2no[n+]([O-])c2C(N)=O)cc1,Dose-dependent effect
7,CCCCNC(=O)NS(=O)(=O)c1ccc(OCc2no[n+]([O-])c2-c2ccccc2)cc1,Dose-dependent effect

# Same assay, conditions: 2 h
row,Structure (SMILES),EC50 [nM]
1,CCCCNC(=O)NS(=O)(=O)c1ccc(OCCCO[N+](=O)[O-])cc1,1600
2,CCCCNC(=O)NS(=O)(=O)c1ccc(Oc2no[n+]([O-])c2S(=O)(=O)c2ccccc2)cc1,2.4
3,CCCCNC(=O)NS(=O)(=O)c1ccc(OCC(CO[N+](=O)[O-])O[N+](=O)[O-])cc1 (stereo not drawn),900
4,CCCCNC(=O)NS(=O)(=O)c1ccc(OCc2no[n+]([O-])c2C(N)=O)cc1,740
5,CCCCNC(=O)NS(=O)(=O)c1ccc(OCc2no[n+]([O-])c2-c2ccccc2)cc1,2400

# System: not listed separately
# Assay: Induction of NO release in phosphate buffered saline of pH 7.4 after 1 hr by Griess assay in presence of 0.5 mM L-cysteine
# Type: physicochemical
# Conditions: buffer, pH 7.4, 1 h
row,Structure (SMILES),Activity [%]
1,CCCCNC(=O)NS(=O)(=O)c1ccc(Oc2no[n+]([O-])c2S(=O)(=O)c2ccccc2)cc1,32.1
2,CCCCNC(=O)NS(=O)(=O)c1ccc(OCc2no[n+]([O-])c2C#N)cc1,27.7

# System: not listed separately
# Assay: Induction of glucose-stimulated insulin release from rat INS-1E cells at 200 uM after 1 hr by coated charcoal immunoassay in presence of 2 mM glucose relative to control
# Type: functional
# Conditions: not given
# Summary of the method: as §1
row,Structure (SMILES),Activity [%]
1,CCCCNC(=O)NS(=O)(=O)c1ccc(OCCCO[N+](=O)[O-])cc1,2.38
2,CCCCNC(=O)NS(=O)(=O)c1ccc(Oc2no[n+]([O-])c2S(=O)(=O)c2ccccc2)cc1,4.33
3,CCCCNC(=O)NS(=O)(=O)c1ccc(C)cc1 [TOLBUTAMIDE],2.97
4,CCCCNC(=O)NS(=O)(=O)c1ccc(OCc2no[n+]([O-])c2C(N)=O)cc1,1.94
5,CCCCNC(=O)NS(=O)(=O)c1ccc(OCc2no[n+]([O-])c2-c2ccccc2)cc1,2.41

# System: not listed separately
# Assay: Induction of nitrite production in rat INS-1E cells assessed per well at 200 uM after 2 hrs by Griess method in presence of 2 mM glucose
# Type: functional
# Conditions: not given
row,Structure (SMILES),Activity [nmol]
1,CCCCNC(=O)NS(=O)(=O)c1ccc(OCCCO[N+](=O)[O-])cc1,3.88
2,CCCCNC(=O)NS(=O)(=O)c1ccc(Oc2no[n+]([O-])c2S(=O)(=O)c2ccccc2)cc1,22.68
3,CCCCNC(=O)NS(=O)(=O)c1ccc(OCc2no[n+]([O-])c2C#N)cc1,10.33
4,CCCCNC(=O)NS(=O)(=O)c1ccc(OCC(CO[N+](=O)[O-])O[N+](=O)[O-])cc1 (stereo not drawn),5.65
5,CCCCNC(=O)NS(=O)(=O)c1ccc(C)cc1 [TOLBUTAMIDE],3.2
6,CCCCNC(=O)NS(=O)(=O)c1ccc(OCc2no[n+]([O-])c2C(N)=O)cc1,3.47
7,CCCCNC(=O)NS(=O)(=O)c1ccc(OCc2no[n+]([O-])c2-c2ccccc2)cc1,7.03

# System: INS-1E
# Assay: Induction of glucose-stimulated insulin release from rat INS-1E cells at 200 uM after 1 hr by coated charcoal immunoassay in presence of up to 4 mM glucose
# Type: functional, cell-based
# Conditions: not given
# Summary of the method: as §1
row,Structure (SMILES),Activity
1,CCCCNC(=O)NS(=O)(=O)c1ccc(Oc2no[n+]([O-])c2S(=O)(=O)c2ccccc2)cc1,Active
2,CCCCNC(=O)NS(=O)(=O)c1ccc(OCc2no[n+]([O-])c2C#N)cc1,Active
3,CCCCNC(=O)NS(=O)(=O)c1ccc(OCC(CO[N+](=O)[O-])O[N+](=O)[O-])cc1 (stereo not drawn),Active
4,CCCCNC(=O)NS(=O)(=O)c1ccc(C)cc1 [TOLBUTAMIDE],Active
5,CCCCNC(=O)NS(=O)(=O)c1ccc(OCc2no[n+]([O-])c2-c2ccccc2)cc1,Active

# System: not listed separately
# Assay: Antiaggregatory activity in human platelet-rich plasma assessed as inhibition of collagen-induced aggregation at 300 uM pretreated 10 mins before addition of stimulus measured after 10 mins
# Type: functional
# Conditions: not given
# Summary of the method: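 Collagen-triggered aggregation in human platelet-rich plasma, by a method described in earlier work. Inhibition is taken relative to control samples. IC50 is obtained by nonlinear regression where it can be calculated. Otherwise percent inhibition is reported at the top concentration tried, 300 µM.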
row,Structure (SMILES),inhibition at 300 µM [%]
1,CCCCNC(=O)NS(=O)(=O)c1ccc(OCCCO[N+](=O)[O-])cc1,1.1
2,CCCCNC(=O)NS(=O)(=O)c1ccc(OCC(CO[N+](=O)[O-])O[N+](=O)[O-])cc1 (stereo not drawn),5.6
3,CCCCNC(=O)NS(=O)(=O)c1ccc(C)cc1 [TOLBUTAMIDE],6.4
4,CCCCNC(=O)NS(=O)(=O)c1ccc(OCc2no[n+]([O-])c2C(N)=O)cc1,5.2
5,CCCCNC(=O)NS(=O)(=O)c1ccc(OCc2no[n+]([O-])c2-c2ccccc2)cc1,13
